Usually IC50 stands for the concentration that gives 50% inhibition.

The test system of assay [1] is MCF7. The experiment in a line: Cell cycle arrest in human MCF7 cells assessed as accumulation at S phase at 3 uM after 24 hrs by flow cytometry. The class given is functional. An outline of the steps:
(§1)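 MCF-7 cells in 6-well plates, exposed to compound for 24 h at 37 °C, then pulse-labelled with 10 µM bromodeoxyuridine for 30 min. Cells trypsinized, fixed in 80% methanol at -20 °C, acid-denatured and permeabilized, stained with anti-BrdU-FITC, counterstained with propidium iodide and run on flow cytometry. S-phase percentage taken from the propidium iodide histogram.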
A general note: In flow cytometry, cells or beads pass a laser one at a time.

A further assay deals with HCT-116. The experiment in a line: Antiproliferative activity against human HCT116 cells by SRB method. The class given is functional, cell-based. Background: Sulforhodamine B stains cellular protein and so reports cell mass.
Assay [2] concerns the target Cyclin-dependent kinase 1/cyclin B1 (Homo sapiens, UniProt P06493). The experiment in a line: Inhibition of CDK1/Cyclin B1 expressed in Sf9 cells-baculovirus system assessed as retinoblastoma susceptibility gene product phosphorylation.
The subject of assay [3] is MCF7. Put plainly: Cell cycle arrest in human MCF7 cells assessed as accumulation at S phase at 1 uM after 24 hrs by flow cytometry. The class given is functional. In short, it runs like this: as §1
Assay [4] relates to MCF7. The experiment in a line: Cell cycle arrest in human MCF7 cells assessed as accumulation at S phase at 0.1 uM after 24 hrs by flow cytometry. Format: functional. In short, it runs like this:
as §1

Assay [5] has as its target T1, Retinoblastoma-associated protein (Homo sapiens) (UniProt P06400).
T1 sequence (whole entry): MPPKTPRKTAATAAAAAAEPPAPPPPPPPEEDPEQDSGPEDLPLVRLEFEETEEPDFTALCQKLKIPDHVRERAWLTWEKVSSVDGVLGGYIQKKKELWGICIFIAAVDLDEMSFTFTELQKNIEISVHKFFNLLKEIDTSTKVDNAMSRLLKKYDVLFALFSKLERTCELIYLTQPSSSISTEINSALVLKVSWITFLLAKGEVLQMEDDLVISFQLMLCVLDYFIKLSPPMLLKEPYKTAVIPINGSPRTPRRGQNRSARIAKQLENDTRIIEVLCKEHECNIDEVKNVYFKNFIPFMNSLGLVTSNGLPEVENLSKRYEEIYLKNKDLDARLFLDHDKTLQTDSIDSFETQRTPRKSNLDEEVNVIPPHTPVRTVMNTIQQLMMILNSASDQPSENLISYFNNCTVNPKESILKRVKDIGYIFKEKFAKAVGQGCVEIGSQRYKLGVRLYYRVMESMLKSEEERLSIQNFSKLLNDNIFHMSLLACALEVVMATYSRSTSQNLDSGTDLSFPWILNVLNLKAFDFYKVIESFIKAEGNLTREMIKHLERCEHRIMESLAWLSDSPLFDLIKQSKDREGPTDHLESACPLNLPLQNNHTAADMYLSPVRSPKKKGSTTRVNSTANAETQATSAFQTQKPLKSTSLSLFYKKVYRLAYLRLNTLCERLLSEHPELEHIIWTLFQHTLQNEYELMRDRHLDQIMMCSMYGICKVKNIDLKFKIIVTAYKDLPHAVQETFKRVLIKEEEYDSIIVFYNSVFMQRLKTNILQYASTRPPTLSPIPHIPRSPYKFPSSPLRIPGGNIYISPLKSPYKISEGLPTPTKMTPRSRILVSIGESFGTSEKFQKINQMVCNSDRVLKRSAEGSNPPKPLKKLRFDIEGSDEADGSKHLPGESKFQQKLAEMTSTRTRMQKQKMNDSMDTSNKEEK
The experiment in a line: Inhibition of retinoblastoma susceptibility gene product phosphorylation in human MCF7 cells after 24 hrs. The class given is cell-based. An outline of the steps: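 MCF-7 cells exposed to compound for 24 h at 37 °C. Extracts separated by SDS-PAGE and immunoblotted with Rb antibody, with the phosphorylated pRB band followed. Also checked with an antibody specific for phospho-Ser807/811 pRB.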

Assay [6] concerns MCF7. Put plainly: Cell cycle arrest in human MCF7 cells assessed as accumulation at S phase at 0.3 uM after 24 hrs by flow cytometry. Format: functional. In short, it runs like this: as §1
The subject of assay [7] is MCF7. Put plainly: Antiproliferative activity against human MCF7 cells by SRB method. Format: functional, cell-based.
The subject of assay [8] is MCF7. The experiment in a line: Cell cycle arrest in human MCF7 cells assessed as accumulation at G1 phase after 24 hrs by flow cytometry. The class given is functional, cell-based. An outline of the steps:
as §1

The subject of assay [9] is MCF7. The experiment in a line: Decrease in CDK1 level in human MCF7 cells at 7.5 uM after 24 hrs by immunoblot analysis. Format: functional. More on the design: scale not given: the % may be the effect or the level left. In short, it runs like this:
(§2)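 MCF-7 cells incubated with or without compound for 24 h at 37 °C. Lysates made in Tris/NaCl/EDTA/NP-40/deoxycholate buffer containing PMSF, DTT, NaF and vanadate. 10-20 µg protein run on 8 or 10% SDS-PAGE and blotted to nitrocellulose. Probed with antibodies to each regulatory protein; actin antibody served as loading control.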
In general terms: A western blot detects proteins with antibodies after separation by electrophoresis.

Assay [10] deals with Cyclin-dependent kinase 2 (Homo sapiens, UniProt P24941). Put plainly: Inhibition of CDK2/cyclin E expressed in Sf9 cells-baculovirus system assessed as retinoblastoma susceptibility gene product phosphorylation.
The subject of assay [11] is MCF7. Put plainly: Increase in cyclin E level in human MCF7 cells at >2 uM after 24 hrs by immunoblot analysis. Format: functional. An outline of the steps: as §2
Assay [12] relates to MCF7. Put plainly: Decrease in p27 level in human MCF7 cells at 7.5 uM after 24 hrs by immunoblot analysis. The class given is functional. Also on record: scale not given: the % may be the effect or the level left. An outline of the steps: as §2
The test system of assay [13] is MCF7. The experiment in a line: Decrease in CDK2 level in human MCF7 cells at 7.5 uM after 24 hrs by immunoblot analysis. The class given is functional. More on the design: scale not given: the % may be the effect or the level left. In short, it runs like this: as §2
For assay [14], the system named is MCF7. Put plainly: Decrease in CDK4 level in human MCF7 cells at 7.5 to 10 uM after 24 hrs by immunoblot analysis. The class given is functional. More on the design: scale not given: the % may be the effect or the level left. An outline of the steps:
as §2

The target in assay [15] is Cyclin-dependent kinase 4/cyclin D1 (Homo sapiens, UniProt P11802). Put plainly: Inhibition of CDK4/cyclin D1 expressed in Sf9 cells-baculovirus system assessed as retinoblastoma susceptibility gene product phosphorylation.
For assay [16], the system named is MCF7. The experiment in a line: Decrease in cyclin D1 level in human MCF7 cells at 7.5 to 10 uM after 24 hrs by immunoblot analysis. Format: functional. Also on record: scale not given: the % may be the effect or the level left. An outline of the steps: as §2
Assay [17] deals with MCF7. The experiment in a line: Decrease in cyclin B level in human MCF7 cells at 4 uM after 24 hrs by immunoblot analysis. Format: functional. More on the design: scale not given: the % may be the effect or the level left. In short, it runs like this:
as §2

Active and inactive are the calls of the source. The calls are words filed in the database; no cut-off is given here. Some results are limits rather than exact numbers.

Sequence of Cyclin-dependent kinase 1/cyclin B1 (P06493 whole entry): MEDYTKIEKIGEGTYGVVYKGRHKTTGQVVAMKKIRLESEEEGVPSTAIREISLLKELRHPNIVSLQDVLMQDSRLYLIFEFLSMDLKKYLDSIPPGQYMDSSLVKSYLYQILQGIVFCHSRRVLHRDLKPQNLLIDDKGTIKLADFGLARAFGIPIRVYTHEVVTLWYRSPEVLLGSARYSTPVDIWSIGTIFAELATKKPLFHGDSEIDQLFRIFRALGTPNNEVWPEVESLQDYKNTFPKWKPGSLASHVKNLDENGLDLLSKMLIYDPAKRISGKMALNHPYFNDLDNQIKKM
Sequence of Cyclin-dependent kinase 1/cyclin B1 (P14635 whole entry, further chain): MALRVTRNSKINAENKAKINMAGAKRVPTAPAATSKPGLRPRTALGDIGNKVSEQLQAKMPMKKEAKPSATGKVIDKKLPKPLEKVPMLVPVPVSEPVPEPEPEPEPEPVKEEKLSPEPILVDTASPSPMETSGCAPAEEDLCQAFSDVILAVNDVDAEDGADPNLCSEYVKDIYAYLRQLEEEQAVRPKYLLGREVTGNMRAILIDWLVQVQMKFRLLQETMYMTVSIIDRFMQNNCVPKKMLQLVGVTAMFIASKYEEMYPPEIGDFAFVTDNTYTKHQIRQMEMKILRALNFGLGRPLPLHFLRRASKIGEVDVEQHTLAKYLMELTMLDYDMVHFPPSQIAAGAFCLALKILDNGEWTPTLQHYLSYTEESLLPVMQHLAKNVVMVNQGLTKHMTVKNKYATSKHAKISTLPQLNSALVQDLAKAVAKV
Sequence of Cyclin-dependent kinase 4/cyclin D1 (P11802 whole entry): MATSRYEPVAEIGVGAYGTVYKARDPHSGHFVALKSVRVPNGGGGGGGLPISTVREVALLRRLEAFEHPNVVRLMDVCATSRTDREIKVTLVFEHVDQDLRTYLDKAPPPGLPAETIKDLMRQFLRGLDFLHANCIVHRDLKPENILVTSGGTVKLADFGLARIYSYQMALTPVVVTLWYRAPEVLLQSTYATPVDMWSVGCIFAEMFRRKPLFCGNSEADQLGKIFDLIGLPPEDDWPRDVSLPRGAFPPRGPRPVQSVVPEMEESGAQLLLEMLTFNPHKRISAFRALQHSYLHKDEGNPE
Sequence of Cyclin-dependent kinase 4/cyclin D1 (P24385 whole entry, further chain): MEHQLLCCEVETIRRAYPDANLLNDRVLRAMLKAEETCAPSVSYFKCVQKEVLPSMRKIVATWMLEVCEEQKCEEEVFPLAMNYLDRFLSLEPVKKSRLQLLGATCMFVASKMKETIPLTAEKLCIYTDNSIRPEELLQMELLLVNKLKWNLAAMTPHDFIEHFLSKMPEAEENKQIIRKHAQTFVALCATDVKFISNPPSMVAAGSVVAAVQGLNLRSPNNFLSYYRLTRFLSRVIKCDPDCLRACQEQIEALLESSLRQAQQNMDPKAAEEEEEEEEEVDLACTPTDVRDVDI

In the case of `CN1CCN(c2ccc(N/C=C3\C(=O)NC(=O)c4ccc(Br)cc43)cc2)CC1`, the Activity was 3% in the assay on MCF7 [1]; 16% in the assay with MCF7 [3]; 37% with MCF7 [4]; “Dose-dependent effect” in assay [5]; 32% in the assay on MCF7 [6]. The IC50 in the assay on HCT-116 was 3.1 µM; in [2], more than 50 µM; with MCF7 [7], 3 µM. The outcome in the assay with MCF7 [8] was Active.
Turning to `O=C1NC(=O)c2ccc(Br)cc2/C1=C/Nc1ccc(CN2CCCCC2)cc1`, the Activity in the assay on MCF7 [9] was 40%; in the assay with MCF7 [1] it was 2%; with MCF7 [11] it was 5%; in the assay with MCF7 [12], 45%; in the assay on MCF7 [3] it was 10%; with MCF7 [13] it was 55%. Besides, the Activity with MCF7 [14] is 60%; in the assay with MCF7 [4] it was 35%; in the assay on MCF7 [16], 85%; in [5], “Dose-dependent effect”; in the assay on MCF7 [6] it was 34%; with MCF7 [17], 60%. Besides, the concentration for half-maximal inhibition (IC50) is 5 µM in the assay on HCT-116; more than 50 µM in [2]; more than 50 µM in assay [10]; 1.1 µM in assay [15]; 3.1 µM with MCF7 [7]. Also, the outcome in the assay on MCF7 [8] was Active.

The record behind these values is ChEMBL document CHEMBL1150411, “4-(Phenylaminomethylene)isoquinoline-1,3(2H,4H)-diones as potent and selective inhibitors of the cyclin-dependent kinase 4 (CDK4)” (J Med Chem, 2008).
